Results reported in article PMC4040673 (Cell Death & Disease, 2014).
Values belong to the compound of their own block, whether it stands above or below them.

Key:
[1] = system: isolated mitochondria from HT-22 cells; assay: CCCP-induced depolarization / MPT pore opening in isolated HT-22 mitochondria; assay type: cell-based, mouse; conditions: 50 μM CCCP
Outline: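 Then treated with 50 μM CCCP protonophore. Δψm followed with 20 nM DiOC6(3) on a fluorescence plate reader. Measurements in triplicate, representative of at least three independent experiments.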

HT-22 cells [2] = assay: Intracellular Ca2+; assay type: cell-based, mouse; conditions: glutamate 12 h, Fluo-4; n = 8
Outline: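 Transfected HT-22 cells seeded in 96-well plates and grown 24 h, then treated with 2 mM glutamate for 12 h. Fluo-4 AM (5 μM) added to the medium for 30 min. After washing, fluorescence read on a plate reader at excitation 485 nm and emission 520 nm.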

CypA [3] = molecular target: CypA (Homo sapiens, UniProt P62937); assay: SPR direct binding to immobilized CypA
tAIF = assay: SPR binding of peptides to tAIF; set-up: species or system mouse; conditions: direct binding to immobilized protein, applied concentration range
HT-22 cells [4] = assay: Annexin-V-FITC/PI flow cytometry in glutamate-treated HT-22 cells; assay type: cell-based, mouse; conditions: siRNA transfected; glutamate 2 mM
Outline: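 HT-22 cells grown at 37 °C, 5% CO2 in DMEM with 10% heat-inactivated calf serum. Transfected with scrambled or mouse CypA siRNA (Lipofectamine-2000), then given 2 mM glutamate. Stained with Annexin-V-FITC/PI by kit and run on a FACScan: FITC excited at 488 nm, emission 530±40 nm; PI excited at 488 nm, emission 680±30 nm. Experiments repeated at least three times.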

HT-22 cells [5] = assay: Real-time impedance; assay type: cell-based, mouse; conditions: siRNA transfected; glutamate 2 mM, ~15 h, n=8
AIF = assay type: cell-based, mouse; conditions: peptide 50 μM or siRNA transfected; glutamate 2 mM, 12 h
Outline: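 HT-22 cells carried siRNA (Lipofectamine-2000) or 50 μM peptide (cationic lipid protein-transfection reagent) and were seeded on chamber slides. Exposed to 2 mM glutamate for 12–14 h. Fixed in 4% paraformaldehyde, permeabilised with 0.04% Triton X, and immunostained for AIF with Alexa 568/488 secondaries and DAPI. Imaged by confocal laser scanning with a 63× 1.4-NA oil objective.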

HT-22 cells [6] = assay: Cell viability; assay type: cell-based, mouse; conditions: siRNA transfected (Lipofectamine-2000), glutamate 2 mM, 12 h
Outline: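 HT-22 cells seeded at 10 000 cells/well in 96-well plates, in DMEM with 10% heat-inactivated calf serum at 37 °C. siRNA transfected with Lipofectamine-2000, then exposed to 2 mM glutamate for 12 h. MTT at 0.5 mg/ml for 1 h; absorbance read at 570 nm with 630 nm reference. Controls set to 100%. At least three repeats, n=8 per condition.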

CypA [7] = assay: siRNA knockdown of CypA; assay type: cell-based, mouse; conditions: HT-22, RT-PCR and immunoblotting
Outline: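 HT-22 cells transfected with scrambled or mouse CypA siRNA (Lipofectamine-2000). One-step RT-PCR on total RNA, GAPDH as reference: cDNA step 60 °C 30 min, 95 °C 2 min, then 30 cycles of 95 °C 30 s, 57 °C 1 min, 70 °C 2 min. Lysates run on SDS-PAGE and blotted to PVDF. Primary antibody overnight at 4 °C, HRP secondary 1:2500, chemiluminescence; tubulin or actin as loading control.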

HT-22 cells [8] = assay: Cell viability of glutamate-treated HT-22 cells in medium without Ca2+; assay type: cell-based, mouse; conditions: glutamate 2 mM, 12–14 h, n=4

Chain of CypA (Homo sapiens, UniProt P62937) (P62937 whole entry): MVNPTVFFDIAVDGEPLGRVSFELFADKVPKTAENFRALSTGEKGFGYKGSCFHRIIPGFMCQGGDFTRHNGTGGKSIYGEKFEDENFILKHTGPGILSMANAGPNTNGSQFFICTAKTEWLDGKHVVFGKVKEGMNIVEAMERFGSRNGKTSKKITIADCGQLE

Compound: N#CC(C#N)=NNc1cccc(Cl)c1 [CCCP, carbonyl cyanide m-chlorophenyl hydrazone]
loss of Δψm induced by CCCP [1]: strong loss of Δψm

Compound: N[C@@H](CCC(=O)O)C(=O)O [Glutamate]
intracellular Ca2+ concentration induced by glutamate (HT-22 cells [2]): dose-dependent increase

affinity for CypA (in words) (CypA [3]): very weak affinity
fold lower affinity for CypA compared with AIF(370–394) (CypA [3]; ratio of KD values): 1000 fold
affinity to tAIF (in words) (tAIF): No affinity to tAIF was detected
Compound: ILPEYLSNWTMEKVRREG [AIF(343–360)]

Compound: siCypA: mouse siRNA targeting CypA: siCypAFw 5′-CUGAAUGGCUGGAUGGCAA-3′ and siCypARev 5′-UUGCCAUCCAGCCAUUCAG-3′ (chemistry not given here)
protection against glutamate-induced cell death by siRNA, Annexin-V/PI (HT-22 cells [4]): full protection
protection against glutamate-induced cell death by siRNA, impedance (HT-22 cells [5]): full protection
glutamate-induced nuclear translocation of AIF (AIF): very weak nuclear AIF staining
protection against glutamate-induced cell death by siRNA, MTT (HT-22 cells [6]): full protection
CypA expression after siRNA (CypA [7]): significantly reduced
protective effect combined with depletion of extracellular Ca2+ (HT-22 cells [8]): additive protective effects to depletion of extracellular Ca^2+
